Compound activity (PubChem)
Only some compounds are listed: those with a hit (about 2.4% of all), similar ones and a draw of the others.
TDP2 inh – TDP2 (human) inhibition, absorbance primary screen; O95551; inhibition, % at 12.8 µM; 370,000 tested, 0.34% active; recombinant TDP2, T5PNP hydrolysis, p-nitrophenol absorbance 415 nm;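 active = inhibition above the mean of all tested compounds plus 3 SD, set per campaign, cut at about 25% in these data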;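 note: 0% = DMSO with enzyme and 100% = buffer with substrate but no TDP2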
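Test system: human TDP2 enzyme; Input: 120 nM TDP2 per well; Buffer or medium: Mg2+-containing Tris-HCl buffer, pH 7.5; Reagent: 5 mM T5PNP; Dosing: 12.8 µM single point, 1% DMSO; Incubation: reaction 2 h, 37 °C; Detection: p-Nitrophenol epi absorbance; Read-out: % inhibition relative to enzyme-containing and enzyme-free wells; Replicates: single well per compound.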
TCR CD3 inh – inhibitors of human TCR-CD3 interaction; TAMRA-labeled TCR probe fluorescence, biochemical; inhibition, % at 9.4 µM; 360,000 tested, 0.37% active; AID 651800; in the data active = inhibition above about 19%;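 note: recombinant mutant TCR 2C K166C tagged with TAMRA read by polarization; 0% = receptor in buffer alone and 100% = receptor with positive control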
GSTO1 counter – counter-screen for RBBP9 inhibitors: inhibitors of human GSTO1; P78417; inhibition, % at 5.96 µM; 300,000 tested, 1.1% active; AID 1974; recombinant GSTO1, activity-based probe fluorescence polarization;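 active = inhibition above the campaign mean inhibition plus 3 SD, cut at about 35% in these data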;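 note: 0% = GSTO1-1 with DMSO and 100% = wells lacking GSTO1-1 enzyme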
PAD4 inh – blocks human protein arginine deiminase 4 | 330,000 tested, 0.41% active | AID 485272 | inhibition, % at 6.36 µM | recombinant PAD4, RCA probe fluorescence polarization;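 active = percent inhibition above a cutoff equal to the mean of all tested compounds plus 3 SD, cut at about 15% in these data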;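 note: 0% = PAD4 with RCA probe and DMSO and 100% = probe without PAD4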
Apaf-1 inh – blocks human Apaf-1 apoptosome activity | reconstituted apoptosome caspase-3 activity, DEVD-Rh110 fluorescence | 330,000 tested, 0.71% active | O14727 | inhibition, % at 20 µM; active = inhibition of at least 40% at 20 µM;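 note: plate controls were DMSO wells for no effect and DEVD-CHO caspase inhibitor wells for full effect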
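Medium: Hepes buffer, pH 7.5 / System: biochemical Apaf-1 apoptosome reconstitution / Measured by: Rh110 fluorescence, excitation 480 nm, emission 540 nm / Times: compound with Apaf-1, dATP, procaspase-3 30 min, then 50 min reaction, room temperature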
SIAE inh – blocks human sialic acid acetylesterase; inhibition, % at 9.66 µM; Q9HAT2; SIAE FP-Rh probe binding, fluorescence polarization; 370,000 tested, 0.69% active;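 active = inhibition above a cutoff: mean of compounds within the control limits plus 3 SD of those, cut at about 17% in these data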;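 note: 0% = plate median of compound wells and 100% = probe without SIAE protein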
Target sequence (Q9HAT2 whole entry, looked up): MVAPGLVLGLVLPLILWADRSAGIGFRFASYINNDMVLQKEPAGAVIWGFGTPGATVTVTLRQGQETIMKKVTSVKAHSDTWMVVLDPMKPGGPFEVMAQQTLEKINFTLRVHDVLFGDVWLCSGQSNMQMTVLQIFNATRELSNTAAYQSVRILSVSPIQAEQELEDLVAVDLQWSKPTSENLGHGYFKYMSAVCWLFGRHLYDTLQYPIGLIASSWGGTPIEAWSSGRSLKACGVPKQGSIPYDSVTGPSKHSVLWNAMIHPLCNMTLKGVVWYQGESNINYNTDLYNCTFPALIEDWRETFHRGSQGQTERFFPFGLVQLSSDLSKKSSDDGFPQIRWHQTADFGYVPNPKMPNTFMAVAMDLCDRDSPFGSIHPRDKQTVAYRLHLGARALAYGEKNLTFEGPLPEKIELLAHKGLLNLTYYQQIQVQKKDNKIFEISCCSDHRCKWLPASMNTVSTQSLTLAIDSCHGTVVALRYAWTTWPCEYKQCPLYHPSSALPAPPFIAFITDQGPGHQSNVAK
TDP2 confirm – human TDP2 inhibition, confirmation | recombinant human TDP2, absorbance read-out | 1,100 tested, 22% active | shares compounds with TDP2 inh | inhibition, % at 12.8 µM; in the data active = inhibition above about 25%;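 note: 0% = vehicle with enzyme and 100% = no enzyme buffer only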
Starred values were filed as active, the others as inactive; / = no result given; ! = repeats disagree.

SMILES	TDP2 inh	TCR CD3 inh	GSTO1 counter	PAD4 inh	Apaf-1 inh	SIAE inh	TDP2 confirm
N#CC1=C(N)C(C#N)(C#N)[C@H](c2ccoc2)[C@H]2CN(Cc3ccccc3)CC=C12	40.2*	8.8	23.7	-4.0	59.1*	8.4	-2.0
COc1ccc(CCNC(=O)C2CCN(c3ccc(N4CCOCC4)nn3)CC2)c(OC)c1	-2.6	3.1	5.8	0.2	4.5	-3.5	/
Cn1c(=O)cc(OCCCC(=O)NCc2ccc(F)cc2Cl)c2ccccc21	4.5	0.1	2.3	5.0	-11.5	-6.4	/
O=C(O)c1ccc2nc(-c3ccco3)c(-c3ccco3)nc2c1	33.5*	-4.5	/	/	61.7*	6.2	18.1
CCOC(=O)CN(C(=O)COc1nc(-c2ccccc2)cc(C)c1C#N)c1ccccc1	14.0	6.1	5.0	-0.5	11.9	0.8	/
Cc1ccc(S(=O)(=O)N(C)CCCC(=O)Nc2ccc(F)cc2)cc1	-6.9	8.5	1.6	3.6	0.7	-8.2	/
CCOC(=O)C(=O)N/N=C/c1cccc(Br)c1	24.7*	4.7	7.2	2.0	1.5	3.2	-4.4
Cc1nn2c(=O)cc(CSc3ccccc3NC(=O)c3ccccc3)nc2s1	26.2*	-1.2	0.2	1.8	-0.5	-2.1	-5.2
COc1cccc(N2CC(C(=O)Nc3nnc(SCCC4OCCO4)s3)CC2=O)c1 (stereo not given)	28.7*	6.0	6.6	1.2	-2.8	1.1	2.5
Cc1cccc(C)c1NC(=S)N(Cc1ccco1)C1CCN(C(C)C)CC1	1.8	8.6	-0.9	-3.1	3.8	2.5	/
COc1cc(/C=C/C(=O)OCC(=O)Nc2cc(C)on2)ccc1OCC#N	26.2*	2.8	/	/	1.9	-2.8	-8.4
COc1ccc(N(CC(=O)NCCSCc2c(F)cccc2Cl)S(C)(=O)=O)cc1OC	/	/	1.6	0.4	-1.4	/	/
Nc1c2c(=O)[nH]c(O)cc2nn1-c1ccccc1	89.2*	0.8	/	/	/	10.7	76.6*
O=C(N/N=C/c1ccc(O)cc1O)C(=O)N/N=C/c1ccc(O)cc1O	25.5*	17.9	12.8	-0.9	-17.7	4.8	7.3
O=C(O)COCC(=O)Nc1cc(C(F)(F)F)cc(C(F)(F)F)c1	26.0*	0.9	6.4	-1.0	2.0	6.8	0.2
Cc1ccc(C(=O)OCC(=O)NC2CCCc3ccccc32)o1 (stereo not given)	-6.1	-6.3	/	-5.9	1.7	8.1	/
CN(C)CCOC(=O)c1ccc2[nH]c3c(c2c1)CSCC3	24.8*	1.7	6.8	-6.6	14.6	0.5	-2.8
Cc1nn(-c2ccccc2)c(-c2ccccc2[N+](=O)[O-])c1CC#N	9.4	0.4	/	/	/	-16.3	/
CCC1(CC)NC(=O)N(CC(=O)OCC(=O)Nc2cc(C)ccc2C)C1=O	0.5	-0.5	-3.4	-1.6	10.3	-0.8	/
C[C@H](CO)N1C[C@H](C)[C@@H](CN(C)Cc2ccc(C(=O)O)cc2)Oc2c(NC(=O)C3CC3)cccc2C1=O	1.4	0.1	/	-2.1	-4.4	-2.6	/
CC(=O)Oc1ccc2c(C)cc(=O)oc2c1C(=O)c1ccccc1	-4.9	2.9	-6.8	0.1	6.4	5.2	/
NS(=O)(=O)c1ccc(CCNC(=O)c2ccc(Cl)c(S(=O)(=O)NCc3ccco3)c2)cc1	-14.0	1.0	/	2.5	-2.7	-4.5	/
CCOc1ccc(N2CC(C(=O)N3CCN(C(=O)c4ccco4)CC3)CC2=O)cc1 (stereo not given)	25.6*	-3.8	-3.7	0.1	5.1	15.4	5.4
Cc1nnc(SC(C)C(=O)Nc2ccc(S(=O)(=O)N3CCCCC3)cc2)s1 (stereo not given)	-7.6	5.1	-5.4	-0.2	5.2	-4.4	/
CCCn1c(C2CCCN2c2nc(C)cs2)nc2cc(Cl)c(Cl)cc21 (stereo not given)	8.3	-1.6	2.2	-5.2	10.7	0.9	/
SMILES	TDP2 inh	TCR CD3 inh	GSTO1 counter	PAD4 inh	Apaf-1 inh	SIAE inh	TDP2 confirm
Cc1ccc(C(=O)NCCONC(=O)c2ccc(C)cc2)cc1	25.3*	-0.2	-3.0	3.3	-1.4	6.0	-5.8
O=C1CCC(=O)N1CC(=O)N1CCCc2ccccc21	24.6*	-7.5	3.6	5.8	-6.1	-5.7	12.6
Cc1cc(C)n(C(C)CC(=O)N2CCc3ccccc32)n1 (stereo not given)	6.0	3.4	5.6	-0.9	-4.1	-3.4	/
COc1ccc(CN2CCN(Cc3ccco3)CC2)c(OC)c1	26.6*	-1.2	2.0	-7.9	1.0	1.3	5.8
O=C(c1cccc(Br)c1)N1CCCc2ccccc21	3.9	0.7	1.1	-1.4	5.0	0.8	/
Cc1ccc(OCCNC(=O)c2ccc(NC(=O)CC3SC(N4CCCC4)=NC3=O)cc2)cc1 (stereo not given)	40.2*	-4.6	10.8	4.1	8.6	-6.1	-1.4
CCc1cccc(NC(=O)c2sc3nc4n(c(=O)c3c2C)CCC4)c1	54.7*	-3.4	11.1	0.7	0.9	7.2	8.7
Cc1[nH][nH]c(=O)c1C(c1c(C)[nH][nH]c1=O)c1cn(Cc2ccccc2Cl)c2ccccc12	55.0*	0.3	/	/	/	4.8	33.9*
COc1ccccc1CN1CCN(Cc2ccco2)CC1	28.3*	-2.8	-1.3	6.0	7.3	5.6	5.0
O=C(NCCOc1nc(N2CCOCC2)nc(N2CCOCC2)n1)Nc1ccc(Cl)cc1	-4.9	-2.3	1.2	-1.8	-13.8	0.4	/
O=C1CSC(c2cccc(O)c2)N1Cc1ccccc1 (stereo not given)	-1.4	0.5	2.4	0.8	-2.6	-7.6	/
COc1cccc(NC(=O)N2CCCC2C(=O)NC23CC4CC(CC(C4)C2)C3)c1 (stereo not given)	32.9*	-1.5	-1.9	0.5	3.4	12.1	6.7
Cc1ccc(/C=N/NC(=O)CSc2nc3ccccc3s2)o1	0.8	0.6	-0.7	6.5	3.1	3.9	/
Cn1nccc1C(=O)N1CCC(Cc2ccccc2)CC1	44.6*	-8.9	4.9	-2.6	1.0	-4.3	3.3
CCOC(=O)C1=CCN(S(=O)(=O)c2ccccc2[N+](=O)[O-])C1c1ccc(C)cc1 (stereo not given)	-6.5	5.1	/	/	/	1.6	/
CCc1ccc2[nH]c(=O)c(CN(Cc3ccco3)C(=S)NCC3CCCO3)cc2c1 (stereo not given)	3.0	0.7	2.8	-0.9	34.6	5.8	/
O=[N+]([O-])c1ccc(Nc2ccccc2)c2nonc12	25.7*	-7.8	29.1	-0.7	12.4	-4.2	7.5
COc1ccc(NC(=O)CSc2nnc(-c3ccco3)c(-c3ccco3)n2)cc1OC	2.8	4.7	13.8	-7.2	17.7	12.3	/
COc1ccc(Cc2nc3ccc(C(=O)N4CCCCC4CCO)cc3o2)cc1 (stereo not given)	24.8*	2.7	-2.0	-1.7	0.7	7.0	10.2
CCN(CC)CCCNc1ccc2ncn3c4ccc(O)cc4c(=O)c1c23	86.5*	1.4	/	/	/	1.6	28.1*
